≈ marks a conversion by molar mass, not a printed value. Calls of active or inactive are those of the source. The calls are words filed in the database; no cut-off is given here.
Experiments:
Aspergillus fumigatus [1] = assay: Antifungal activity against Aspergillus fumigatus ATCC 26430 after 48 hrs at pH 7.5; assay type: functional; details: ATCC 26430, 48 h
In short: (§1)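 The method followed CLSI M38-A2 (Aspergillus) or M27-A3. Medium was RPMI 1640 with 0.165 M MOPS and L-glutamine, without NaHCO3, at pH 5.5 or 7.5. Inoculum of 2 × 10^3 CFU/mL was mixed 1:1 with serial 2-fold peptide dilutions. Incubation was at 35 °C: 48 h for A. fumigatus and C. albicans, 72 h for C. neoformans. MIC was read by eye as no growth. Values are averages of duplicates.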

Escherichia coli [2] = assay: Antibacterial activity against Escherichia coli ATCC D21 after 18 to 20 hrs at pH 5.5; assay type: functional, organism-based
In short: (§2)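 Broth microdilution in LB: bacterial suspension at 10^6 CFU/mL mixed 1:1 with serial 2-fold peptide dilutions, made from a 1 mg/mL aqueous stock. Strains were E. coli ATCC D21 and S. aureus ATCC 6538P. MIC was the lowest concentration with no growth after 18–20 h. Values are averages of duplicate experiments.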

Aspergillus fumigatus [3] = assay: Induction of membrane damage in Aspergillus fumigatus at 1.56 to 100 uM at pH 5.5 by Sytox green-based fluorescence assay; assay type: functional, organism-based
In short: (§3)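 A. fumigatus at 2 × 10^3 CFU/mL in RPMI/MOPS (pH 7.4 or 5.5) was grown 20 h at 35 °C. Sytox green was added at 0.2 μM final in sodium phosphate buffer (pH 5.5 or 7.5) for 15 min. Peptides were then added at 100–1.56 μM final. Fluorescence (ex 485/em 530 nm) was read after 1 h.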

Candida albicans [4] = assay: Antifungal activity against Candida albicans ATCC 10231 after 48 hrs at pH 5.5; assay type: functional; details: ATCC 10231, 48 h; in short: as §1
Staphylococcus aureus [5] = assay: Antibacterial activity against Staphylococcus aureus ATCC 6538P after 18 to 20 hrs at pH 5.5; assay type: functional, organism-based; in short: as §2
Aspergillus fumigatus [6] = assay: Induction of membrane depolarization in Aspergillus fumigatus at 1.56 to 100 uM at pH 5.5 by DiSC3(5)-based fluorescence assay; assay type: functional, organism-based
In short: (§4)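 A. fumigatus was pregrown 20 h at 35 °C from 2 × 10^3 CFU/mL in RPMI/MOPS (pH 7.4 or 5.5). Cells were loaded with DiSC3(5) at 0.2 μM final in sodium phosphate buffer (pH 5.5 or 7.5) for 15 min. Peptides were added at 1.56–100 μM final, and fluorescence (ex 640/em 660 nm) was read after 1 h.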

Cryptococcus neoformans [7] = assay: Antifungal activity against Cryptococcus neoformans ATCC MYA422 after 72 hrs at pH 7.5; assay type: functional; details: ATCC MYA422, 72 h; in short: as §1
Aspergillus fumigatus [8] = assay: Antifungal activity against Aspergillus fumigatus ATCC 26430 after 48 hrs at pH 5.5; assay type: functional; details: ATCC 26430, 48 h; in short: as §1
Staphylococcus aureus [9] = assay: Antibacterial activity against Staphylococcus aureus ATCC 6538P after 18 to 20 hrs at pH 7.5; assay type: functional, organism-based; in short: as §2
Aspergillus fumigatus [10] = assay: Induction of membrane depolarization in Aspergillus fumigatus at 1.56 to 100 uM at pH 7.5 by DiSC3(5)-based fluorescence assay; assay type: functional, organism-based; in short: as §4
Cryptococcus neoformans [11] = assay: Antifungal activity against Cryptococcus neoformans ATCC MYA422 after 72 hrs at pH 5.5; assay type: functional; details: ATCC MYA422, 72 h; in short: as §1
Escherichia coli [12] = assay: Antibacterial activity against Escherichia coli ATCC D21 after 18 to 20 hrs at pH 7.5; assay type: functional, organism-based; in short: as §2
Aspergillus fumigatus [13] = assay: Induction of membrane damage in Aspergillus fumigatus at 1.56 to 100 uM at pH 7.5 by Sytox green-based fluorescence assay; assay type: functional, organism-based; in short: as §3
Candida albicans [14] = assay: Antifungal activity against Candida albicans ATCC 10231 after 48 hrs at pH 7.5; assay type: functional; details: ATCC 10231, 48 h; in short: as §1
[15] = Stability of the compound at 1 ug/uL after 2 hrs by RP-HPLC analysis in presence of proteinase K; assay type: ADME
In short: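 Peptide at 1 μg/μL in PBS (400 μL) mixed with 8 μL proteinase K solution (5 μg/μL; 2% DMSO final). Intact peptide quantified by RP-HPLC on a C4 column, 0.1% TFA water/acetonitrile, 10–90% B over 40 min. Measured against a peptide injection taken before enzyme addition. Melittin served as enzyme-activity control.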

RAW264.7 = assay: Cytotoxicity against mouse RAW264.7 cells at 200 uM after 16 hrs by XTT assay; assay type: cell-based; details: raw264.7, 16 h
In short: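 RAW264.7 macrophages were grown in DMEM with 10% FBS, L-glutamine, pyruvate and nonessential amino acids at 37 °C, 5% CO2. Cells were seeded at 2 × 10^5 per well overnight, then exposed to peptides at 3.12–200 μM for 16 h. Medium was replaced with fresh medium plus XTT reagent. LC50 was taken from dose–viability curves.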

Mus musculus [16] = assay: Toxicity in immunocompromized ICR mouse assessed as weight loss at 9 mg/kg, at pH 5.5 it administered on day 1, 4, 7 and 11 monitored for 28 days; assay type: organism-based; set-up: dose 9 mg/kg, route endotracheal; details: in vivo, inhaled_or_intranasal, pH 5.5, 9 mg/kg, 672 h
In short: (§5)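 Six-week-old female ICR mice (n = 5) were immunosuppressed with cortisone acetate (150 mg/kg in PBS/0.1% Tween 80, s.c.) 4 days before the first dose, on that day, and 2 and 4 days after. Peptide in saline at pH 5.5 was given i.t. on days 1, 4, 7 and 11. Survival, weight, appearance and behaviour were followed for 28 days.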

Aspergillus fumigatus [17] = assay: Antifungal activity against Aspergillus fumigatus Af293 infected in immunocompromized ICR mouse assessed as reduction in fungal load in lung at 4.5 mg/kg, at pH 5.5 it administered on day 1 and 4 measured after 5 days post infection (reference value: 80 to 12920 CFU); assay type: functional; details: route endotracheal
Aspergillus fumigatus [18] = assay: Antifungal activity against Aspergillus fumigatus Af293 infected in immunocompromized ICR mouse assessed as reduction in fungal load in kidney at 4.5 mg/kg, at pH 5.5 it administered on day 1 and 4 measured after 5 days post infection (reference value: 20 to 5400 CFU); assay type: functional; details: route endotracheal
[19] = Ratio of LC50 for mouse RAW264.7 cells to MIC for Aspergillus fumigatus ATCC 26430; assay type: functional
In short: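 LC50: RAW264.7 macrophages in supplemented DMEM, 2 × 10^5 cells/well overnight, then peptide at 3.12–200 μM for 16 h. Viability read by XTT; LC50 from dose–response curves. MIC: CLSI M38-A2 broth microdilution, 2 × 10^3 CFU/mL A. fumigatus ATCC 26430 in RPMI 1640/0.165 M MOPS (pH 5.5 or 7.5). Serial 2-fold dilutions, 35 °C for 48 h, growth scored visually. In vitro values are means of duplicates.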

Aspergillus fumigatus [20] = assay: Antifungal activity against Aspergillus fumigatus Af293 infected in immunocompromized ICR mouse assessed as reduction in fungal load in spleen at 4.5 mg/kg, at pH 5.5 it administered on day 1 and 4 measured after 5 days post infection (reference value: 10 to 140 CFU); assay type: functional; details: route endotracheal
[21] = Toxicity in human RBC assessed as hemolytic activity at 125 uM at pH 7.5 after 60 mins by spectrophotometry; assay type: cell-based; details: erythrocyte, pH 7.5, 1 h
In short: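 Human erythrocytes (4% final) were incubated with peptide in PBS for 60 min at 37 °C. Hemoglobin release was read as supernatant absorbance at 540 nm. PBS alone served as the 0% reference and 1% Triton as the 100% reference. Values are averages of duplicates.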

Mus musculus [22] = assay: Toxicity in immunocompromized ICR mouse assessed as visible signs of toxicity at 9 mg/kg, at pH 5.5 it administered on day 1, 4, 7 and 11 monitored for 28 days; assay type: organism-based; set-up: dose 9 mg/kg, route endotracheal; details: in vivo, inhaled_or_intranasal, pH 5.5, 9 mg/kg, 672 h; in short: as §5

SMILES | MIC (Aspergillus fumigatus [1]) [µM] | Activity (Escherichia coli [2]) | Activity (Aspergillus fumigatus [3]) | MIC (Candida albicans [4]) [µM] | Activity (Staphylococcus aureus [5]) | Activity (Aspergillus fumigatus [6]) | MIC (Cryptococcus neoformans [7]) [µM] | MIC (Aspergillus fumigatus [8]) [µM] | Activity (Staphylococcus aureus [9]) | Activity (Aspergillus fumigatus [10]) | MIC (Cryptococcus neoformans [11]) [µM] | Activity (Escherichia coli [12]) | Activity (Aspergillus fumigatus [13]) | MIC (Candida albicans [14]) [µM] | other results
CCCCCCCCCCCCCCCCCC(=O)N[C@@H](Cc1c[nH]cn1)C(=O)N[C@@H](Cc1c[nH]cn1)C(=O)N1CCCN(C(=O)[C@H](Cc2c[nH]cn2)NC(=O)[C@H](Cc2c[nH]cn2)NC(=O)CCCCCCCCCCCCCCCCC)Cc2cc(cc(C(N)=O)c2)CN(C(=O)[C@H](Cc2c[nH]cn2)NC(=O)[C@H](Cc2c[nH]cn2)NC(=O)CCCCCCCCCCCCCCCCC)CCC1 | > 100 | inactive | inactive | 100 (≈ 190 µg/mL) | inactive | inactive | > 100 | > 100 | inactive | inactive | 25 (≈ 47.5 µg/mL) | inactive | inactive | > 100 | –
C[C@@H]1[C@H](O)[C@@H](C)/C=C/C=C/C=C/C=C/C=C/C=C/C=C/[C@H](O[C@@H]2O[C@H](C)[C@@H](O)[C@H](N)[C@@H]2O)C[C@@H]2O[C@](O)(C[C@@H](O)C[C@@H](O)[C@H](O)CC[C@@H](O)C[C@@H](O)CC(=O)O[C@H]1C)C[C@H](O)[C@H]2C(=O)O [AMPHOTERICIN B] | 0.17 (≈ 0.157 µg/mL) | – | – | 2.7 (≈ 2.5 µg/mL) | – | – | 0.17 (≈ 0.157 µg/mL) | 1 (≈ 0.924 µg/mL) | – | – | 1.35 (≈ 1.25 µg/mL) | – | – | 0.33 (≈ 0.305 µg/mL) | –
CCCCCC(=O)N[C@@H](Cc1cnc[nH]1)C(=O)N[C@@H](Cc1cnc[nH]1)C(=O)N1CCCN(C(=O)[C@H](Cc2cnc[nH]2)NC(=O)[C@H](Cc2cnc[nH]2)NC(=O)CCCCC)Cc2cc(cc(C(N)=O)c2)CN(C(=O)[C@H](Cc2cnc[nH]2)NC(=O)[C@H](Cc2cnc[nH]2)NC(=O)CCCCC)CCC1 | > 100 | inactive | inactive | > 100 | inactive | inactive | > 100 | > 100 | inactive | inactive | > 100 | inactive | inactive | > 100 | –
CC[C@H](C)[C@H](NC(=O)CN)C(=O)NCC(=O)N[C@@H](C)C(=O)N[C@H](C(=O)N[C@@H](CC(C)C)C(=O)N[C@@H](CCCCN)C(=O)N[C@H](C(=O)N[C@@H](CC(C)C)C(=O)N[C@H](C(=O)N[C@H](C(=O)NCC(=O)N[C@@H](CC(C)C)C(=O)N1CCC[C@H]1C(=O)N[C@@H](C)C(=O)N[C@@H](CC(C)C)C(=O)N[C@H](C(=O)N[C@@H](CO)C(=O)N[C@@H](Cc1c[nH]c2ccccc12)C(=O)N[C@H](C(=O)N[C@@H](CCCCN)C(=O)N[C@@H](CCCNC(=N)N)C(=O)N[C@@H](CCCCN)C(=O)N[C@@H](CCCNC(=N)N)C(=O)N[C@@H](CCC(N)=O)C(=O)N[C@@H](CCC(N)=O)C(N)=O)[C@@H](C)CC)[C@@H](C)CC)[C@@H](C)O)[C@@H](C)O)C(C)C)C(C)C [MELITTIN] | – | – | Active | – | – | Active | – | – | – | Active | – | – | Active | – | Stability ([15]; 2 h): Unstable
CCCCCCCCCCCCCC(=O)N[C@@H](Cc1c[nH]cn1)C(=O)N[C@@H](Cc1c[nH]cn1)C(=O)N1CCCN(C(=O)[C@H](Cc2c[nH]cn2)NC(=O)[C@H](Cc2c[nH]cn2)NC(=O)CCCCCCCCCCCCC)Cc2cc(cc(C(N)=O)c2)CN(C(=O)[C@H](Cc2c[nH]cn2)NC(=O)[C@H](Cc2c[nH]cn2)NC(=O)CCCCCCCCCCCCC)CCC1 [listing 1 of 2 here] | – | inactive | inactive | – | inactive | Active | – | – | inactive | Active | – | inactive | inactive | – | –
CCCCCCCCCCCCCC(=O)N[C@@H](Cc1c[nH]cn1)C(=O)N[C@@H](Cc1c[nH]cn1)C(=O)N1CCCN(C(=O)[C@H](Cc2c[nH]cn2)NC(=O)[C@H](Cc2c[nH]cn2)NC(=O)CCCCCCCCCCCCC)Cc2cc(cc(C(N)=O)c2)CN(C(=O)[C@H](Cc2c[nH]cn2)NC(=O)[C@H](Cc2c[nH]cn2)NC(=O)CCCCCCCCCCCCC)CCC1 [listing 2 of 2 here] | > 100 | – | – | > 100 | – | – | > 100 | 3.12 (≈ 5.4 µg/mL) | – | – | 3.12 (≈ 5.4 µg/mL) | – | – | > 100 | Activity (RAW264.7): Non-toxic; Activity (Mus musculus [16]): Non-toxic; CFU (Aspergillus fumigatus [17]): 40; CFU (Aspergillus fumigatus [18]): 70; Ratio [19]: 64; remaining at 2 h, 1 ug/uL ([15]; proteinase K, read-out: Stability): 80%; CFU (Aspergillus fumigatus [20]): 20; Activity [21]: Non-toxic; Activity (Mus musculus [22]): Non-toxic
CCCCCCCCCCCCCCN[C@@H](Cc1cnc[nH]1)C(=O)N[C@@H](Cc1cnc[nH]1)C(=O)O | > 100 | – | inactive | > 100 | – | inactive | > 100 | 50 (≈ 24.4 µg/mL) | – | inactive | 25 (≈ 12.2 µg/mL) | – | inactive | > 100 | –

— ChEMBL document CHEMBL2016446, “Trivalent ultrashort lipopeptides are potent pH dependent antifungal agents” (J Med Chem, 2012)
